From PubChem
An excerpt weighted towards active compounds, which were near 3.5% of everything screened.
MrgX1 agonist = human MrgX1 receptor agonism, primary screen. Q96LB2. actives 0.44% (n = 310,000). B-score at 10 µM. MrgX1-HEK293 cells, Fluo-4 calcium fluorescence, agonist mode; stronger effect = higher value;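 active = calcium response B-score plate-corrected fluorescence ratio at least 3 library SD, with starting fluorescence B-score inside 5 SD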
Target sequence (Q96LB2 whole entry, looked up): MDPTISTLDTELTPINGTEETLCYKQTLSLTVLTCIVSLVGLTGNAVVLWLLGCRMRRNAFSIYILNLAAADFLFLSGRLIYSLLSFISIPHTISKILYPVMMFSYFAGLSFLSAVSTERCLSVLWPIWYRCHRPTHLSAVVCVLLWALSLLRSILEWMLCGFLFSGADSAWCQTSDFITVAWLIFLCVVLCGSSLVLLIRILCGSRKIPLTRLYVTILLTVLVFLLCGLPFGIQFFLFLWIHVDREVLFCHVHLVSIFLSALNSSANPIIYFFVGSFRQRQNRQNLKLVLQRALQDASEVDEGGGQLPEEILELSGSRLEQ
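Test system: Stable human MrgX1 HEK293 cell line | Schedule: Overnight plating before 1 h dye loading | Read-out basis: Baseline-normalised fluorescence change ratio, B-scored | Detection: Kinetic calcium dye fluorescence, Fluo-4 NW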
MrgX1 PAM = human MrgX1 positive allosteric modulation, primary screen; Q96LB2; MrgX1-HEK293, Fluo-4 calcium flux, FDSS; stronger effect = higher value; B-score at 10 µM; actives 0.63% (n = 310,000); AID 588675;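 active = plate-corrected calcium response at least 3 library SD above typical, normal starting fluorescence, not activating the receptor alone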;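 note: compound read alongside a low EC10 to EC30 dose of BAM8-22 agonist; peak minus trough fluorescence over baseline measured at the second addition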
RGS4 act = RGS4 potentiation or activation; HEK293 M3R/inducible RGS4, carbachol calcium flux Fluo4; stronger effect = lower value; B-score at 10 µM; actives 0.92% (n = 310,000); AID 463111;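 active = B-score of the integrated calcium signal more than 4 SD below the library mean, with starting fluorescence not abnormally high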;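 note: negative B-score means reduced calcium response which marks RGS4 activation or potentiation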
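test system = HEK293 cells with stable M3R and inducible RGS4 | schedule = recording 10 s baseline at 1 Hz, 100 s post-agonist | technique = Fluo4-AM (2 µM) calcium-flux fluorescence, kinetic read | measure = Agonist-evoked peak-minus-minimum fluorescence over baseline, integrated ratio, B score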
RGS4 block = inhibitors of human RGS4 | HEK293 M3R/RGS4 inducible, Fluo-4 calcium flux; stronger effect = higher value; triggered by carbachol at its EC20 | B-score at 10 µM | P49798 | actives 0.45% (n = 310,000);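 active = B-score, a plate-corrected calcium signal, over three deviations above library mean, with baseline fluorescence within five deviations of library mean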;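 note: RGS4 expression induced by doxycycline in cells with stable M3 receptor; B-score is computed from the integrated fluorescence ratio over baseline after carbachol; higher B-score means a larger calcium signal and so more RGS4 inhibition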
Target sequence (P49798 whole entry, looked up): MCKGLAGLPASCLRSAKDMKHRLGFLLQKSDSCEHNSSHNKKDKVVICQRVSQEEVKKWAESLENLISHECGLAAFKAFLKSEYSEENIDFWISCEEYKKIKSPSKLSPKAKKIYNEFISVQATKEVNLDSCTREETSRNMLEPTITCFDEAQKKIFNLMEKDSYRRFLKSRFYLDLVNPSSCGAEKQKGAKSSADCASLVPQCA
MrgX1 antag = antagonists of human MrgX1 receptor; Q96LB2; MRGX1-HEK293 calcium flux, Fluo-4, BAM8-22 antagonism; stronger effect = lower value; B-score at 10 µM; actives 1.3% (n = 310,000); AID 588676;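 active = calcium-response B-score plate-corrected more than 3 library SD below zero, starting fluorescence within 5 deviations, no agonist response on first addition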;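 note: peak minus trough fluorescence over baseline after final BAM8-22 challenge near maximal dose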
Starred values were filed as active, the others as inactive; i = inactive; · = not tested or not shown; ! = repeats disagree.

SMILES	MrgX1 agonist	MrgX1 PAM	RGS4 act	RGS4 block	MrgX1 antag
CC1(C)NC(=O)N(CC(=O)OCC(=O)Nc2cc(S(=O)(=O)N3CCCCC3)ccc2Cl)C1=O	i	i	i	i	i
COc1cccc(O)c1CN1CCCC(C(=O)c2cccc(C(F)(F)F)c2)C1 (stereo not drawn)	i	i	-7.47*	i	i
CCn1c(=O)c(C(=O)NNC(=O)c2ccccc2F)c(O)c2ccccc21	114*	i	-8.66*	i	i
O/N=C/c1cc(Br)ccc1OCc1ccccc1F	i	i	i	i	-7.38*
S=C(NCCc1ccccc1)Nc1ccc(Cl)cc1	i	i	i	i	i
c1ccc(-c2c(-c3ccccc3)n(Cc3ccco3)c3ncnc(NCCCn4ccnc4)c23)cc1	i	i	-8.49*	i	i
COc1ccc(CNC(=O)C(=O)NCCCn2ccnc2)cc1	i	i	i	i	i
O=C(C1CCN(Cc2ccc(Cl)cc2)CC1)N1CCN(C(c2ccccc2)c2ccccc2)CC1	i	i	-8.01*	i	i
C=C(C)COc1ccc(-c2nc(N)ncc2Oc2ccccc2OC)c(O)c1	i	i	·	·	i
COc1ccc(CC(=O)O/N=C(\N)Cc2ccc(OC)cc2)cc1	i	i	i	i	i
O=C(NCC1CCN(Cc2ccc(Cl)cc2)CC1)C1CCCN(c2ncnc3c2nc2n3CCCCC2)C1 (stereo not drawn)	i	i	-7.25*	i	i
Oc1ccc(NC(=S)N=Nc2c(O)[nH]c3ccc(Br)cc23)cc1	·	·	i	i	·
Cc1c(NC(=O)C2CCCN(S(=O)(=O)c3cnc[nH]3)C2)c(=O)n(-c2ccccc2)n1C (stereo not drawn)	i	i	i	i	-7.27*
CN(C)CCCN1c2ccccc2CCc2ccccc21	i	i	·	·	i
O=C1COc2ccc(C(=O)/C=C/c3ccccc3)cc2N1	32.8*	i	i	i	i
CCOC(=O)C1=C(COC(=O)/C=C/c2ccc(SC)cc2)NC(=O)NC1C (stereo not drawn)	i	i	i	i	i
CC(=O)Nc1ccc(S(=O)(=O)NCc2ccc(C(=O)NCCN3CCCCCC3)cc2)cc1	i	i	i	i	-9.41*
CCCCNc1c(-c2ccc(SC(C)CC)cc2)nc2ccccn12 (stereo not drawn)	i	i	-7.52*	i	i
O=C1/C(=C/c2ccccc2O)SC(=S)N1Cc1cccnc1	i	i	i	i	i
Cc1ccc(NC(=O)CN(C)C(=O)C2CC(=O)N(Cc3ccccc3)C2)cc1 (stereo not drawn)	i	i	i	i	i
COc1cccc(C(=O)NNC(=O)Cc2ccc(Cl)cc2)c1	i	i	i	i	-6.99*
CN(C)CCNc1cnn(-c2ccccc2)c(=O)c1Cl	i	i	i	i	i
CC(=O)NC(CC(=O)N(C)C1CCCCC1)c1ccccc1 (stereo not drawn)	i	i	i	i	i
COc1ccc(O[C@H]2C=C[C@@H](c3ccccc3)O[C@@H]2CO/N=C(\C)CCC(=O)OC[C@H]2O[C@H](c3ccccc3)C=C[C@@H]2Oc2ccc(OC)cc2)cc1	i	i	i	i	-7.15*
CC(OC(=O)/C(C#N)=C/c1ccc(N(C)C)cc1)C(=O)N(C)c1ccccc1 (stereo not drawn)	i	i	-7.2*	i	i
SMILES	MrgX1 agonist	MrgX1 PAM	RGS4 act	RGS4 block	MrgX1 antag
CC(=O)c1cccc(Oc2cc(NN3CCCCC3)c([N+](=O)[O-])cc2[N+](=O)[O-])c1	i	i	-7.29*	i	i
O=[N+]([O-])c1cc([N+](=O)[O-])c(Oc2ccc(F)cc2)cc1NN1CCCCC1	i	i	i	i	i
CC1=C(SCCC#N)S/C(=C2\SC(C)=C(SCCC#N)S2)S1	i	i	i	i	-5.25*
COc1cccc(CN2CCCN(S(=O)(=O)c3ccc(Br)cc3)CC2)c1	i	i	i	i	i
O/N=C\c1ccc2noc(-c3ccc(Cl)cc3)c2c1	i	i	i	i	i
CC1(C)CC(=O)C(C2C3=C(CC(C)(C)CC3=O)Oc3c(Br)cc(Br)cc32)=C(O)C1 (stereo not drawn)	52.2*	i	i	i	i
CN(CC(=O)Nc1cccc(F)c1)C(=O)c1cc([N+](=O)[O-])ccc1N1CCOCC1	i	i	i	i	i
COc1ccc(C(=O)COC(=O)CCN2C(=O)[C@@H]3[C@H](C2=O)[C@@H]2C[C@H]3C(Br)C2Br)cc1 (stereo partly drawn)	i	i	i	i	i
O=C(COc1ccccc1)NC(=S)Nc1ccc2c3c(cccc13)CC2	i	i	i	i	i
CCN(CC(=O)Nc1c(F)cccc1F)C(=O)/C=C/c1cn(Cc2ccccc2)nc1-c1cccnc1	i	i	i	i	i
COc1ccc(NC(=O)C(=O)NNC(=O)C(C)Oc2ccc(Cl)cc2Cl)cc1 (stereo not drawn)	i	i	i	i	-6.24*
CCc1ccc(NC(=O)CSc2nnc(SCC(=O)Nc3ccc(CC)cc3)n2N)cc1	i	i	i	i	i
CCN(CC)c1ccc(/C=C/c2ccc3ccc(OC)cc3[n+]2CC)cc1	i	i	-8.46*	i	-9.28*
O=C(NC1CCCN(Cc2ccc(Cl)cc2)C1)c1ccnc(Cl)c1 (stereo not drawn)	i	i	i	i	i
COc1ccc(Nc2nc(C)nc3c2oc2ccccc23)c(OC)c1	i	i	i	i	i
COc1cc(C)c(C(N)=O)c(OC)n1	i	i	i	i	i
COc1ccc(/C=C/C(=O)Nc2cccc(F)c2)cc1S(=O)(=O)N1CCOCC1	i	i	i	i	i
OC(COc1ccc(C2C=CCC2)cc1)CN1CCCCC1 (stereo not drawn)	i	i	-6.97*	i	i
CCN1/C(=C/C=C/c2sc3ccccc3[n+]2CC)Sc2ccccc21	i	i	-7.02*	i	-4.62*
O=C(N/N=C/c1cn(-c2ccccc2)nc1-c1cccs1)c1ccccc1F	i	i	-7.36*	i	i
O=[N+]([O-])c1ccc(N2CCN(Cc3ccccc3)CC2)s1	i	i	i	i	-4.98*
CC(=O)c1ccc(S(=O)(=O)Nc2ccc(C(=O)NCC(c3cccs3)N3CCOCC3)cc2)cc1 (stereo not drawn)	i	i	i	i	i
O=C(NCC1CCCO1)c1cc2c([nH]c3ccccc32)c(-c2cccc(Cl)c2)n1 (stereo not drawn)	i	i	-9.23*	i	i
CCOC(=O)C1(CC/C(C)=N\NC(N)=O)CC(C)(C)OC1=O (stereo not drawn)	i	i	i	i	i
O=[N+]([O-])c1ccccc1S(=O)(=O)Nc1cccc(-c2ccc3nncn3n2)c1	26.7*	i	i	i	i
N#CC1=C(N)SC(N)=C(C#N)C1c1cccc(Oc2ccccc2)c1	i	i	i	i	-6.5*
